Laboratory results published in ChEMBL document CHEMBL1129944, “[[(Arylpiperazinyl)alkyl]thio]thieno[2,3-d]pyrimidinone derivatives as high-affinity, selective 5-HT1A receptor ligands” (J Med Chem, 1997).

Tests used:
[1] = target: T1, 5-hydroxytryptamine receptor 1A (Rattus norvegicus, UniProt P19327); assay: In vitro inhibitory concentration against radioligand [3H]8-OH-DPAT binding to 5-hydroxytryptamine 1A receptor in rat hippocampal membrane.; format: cell membranes, Hippocampus
T1 sequence (P19327 whole entry): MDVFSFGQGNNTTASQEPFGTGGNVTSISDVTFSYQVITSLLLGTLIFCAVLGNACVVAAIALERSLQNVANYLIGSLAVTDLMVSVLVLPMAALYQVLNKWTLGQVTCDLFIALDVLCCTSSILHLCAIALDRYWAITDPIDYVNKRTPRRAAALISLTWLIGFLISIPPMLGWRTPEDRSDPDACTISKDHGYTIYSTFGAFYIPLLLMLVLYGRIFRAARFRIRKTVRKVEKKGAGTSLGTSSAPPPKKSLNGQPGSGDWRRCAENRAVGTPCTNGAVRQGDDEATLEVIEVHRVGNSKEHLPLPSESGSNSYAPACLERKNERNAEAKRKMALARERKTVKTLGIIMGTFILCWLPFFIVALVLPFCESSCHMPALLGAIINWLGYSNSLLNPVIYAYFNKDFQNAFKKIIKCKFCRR
Method in brief: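 Rat hippocampal membranes (male SD rats, ~150 g) were washed in 50 mM Tris-HCl pH 7.4, including 10 min at 37 °C. Incubation buffer contained 4 mM CaCl2 and 10 μM pargyline. Filtered onto GF/B and counted; 50% inhibitory concentration from fitted curves.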

[2] = target: T2, Adrenergic receptor alpha-1 (Rattus norvegicus, UniProt P15823+P23944+P43140); assay: In vitro inhibitory concentration against radioligand [3H]prazosin binding to alpha-1 adrenergic receptor in rat cortical membrane.; format: cell membranes
T2 sequence (P15823 whole entry): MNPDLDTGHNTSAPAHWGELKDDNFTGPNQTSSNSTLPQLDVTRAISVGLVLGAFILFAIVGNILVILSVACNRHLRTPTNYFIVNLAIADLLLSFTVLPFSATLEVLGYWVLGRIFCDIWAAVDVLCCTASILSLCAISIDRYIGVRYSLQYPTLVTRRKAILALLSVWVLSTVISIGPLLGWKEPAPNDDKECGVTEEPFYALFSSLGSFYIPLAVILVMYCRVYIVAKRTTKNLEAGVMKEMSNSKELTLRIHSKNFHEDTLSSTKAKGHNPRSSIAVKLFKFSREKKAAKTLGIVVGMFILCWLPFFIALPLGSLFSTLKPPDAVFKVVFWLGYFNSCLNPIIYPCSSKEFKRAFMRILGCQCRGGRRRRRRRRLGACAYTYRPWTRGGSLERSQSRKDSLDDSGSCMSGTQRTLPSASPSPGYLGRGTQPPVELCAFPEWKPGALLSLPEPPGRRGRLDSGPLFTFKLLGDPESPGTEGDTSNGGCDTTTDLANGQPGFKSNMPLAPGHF
T2 sequence (P23944 whole entry): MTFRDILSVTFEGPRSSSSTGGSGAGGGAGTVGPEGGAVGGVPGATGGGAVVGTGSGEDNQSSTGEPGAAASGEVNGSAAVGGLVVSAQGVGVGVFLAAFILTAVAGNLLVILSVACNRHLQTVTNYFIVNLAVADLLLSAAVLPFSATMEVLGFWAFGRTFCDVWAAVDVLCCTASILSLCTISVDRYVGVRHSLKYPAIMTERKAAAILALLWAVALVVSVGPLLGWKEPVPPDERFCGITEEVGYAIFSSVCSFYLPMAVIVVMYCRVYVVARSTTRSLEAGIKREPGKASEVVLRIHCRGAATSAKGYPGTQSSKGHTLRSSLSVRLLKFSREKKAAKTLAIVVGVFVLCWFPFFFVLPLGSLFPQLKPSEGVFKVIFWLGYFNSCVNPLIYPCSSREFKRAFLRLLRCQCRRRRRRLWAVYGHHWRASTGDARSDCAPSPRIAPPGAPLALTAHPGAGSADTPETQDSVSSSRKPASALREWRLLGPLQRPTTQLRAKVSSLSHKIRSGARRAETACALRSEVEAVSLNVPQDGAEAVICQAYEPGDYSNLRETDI
T2 sequence (P43140 whole entry): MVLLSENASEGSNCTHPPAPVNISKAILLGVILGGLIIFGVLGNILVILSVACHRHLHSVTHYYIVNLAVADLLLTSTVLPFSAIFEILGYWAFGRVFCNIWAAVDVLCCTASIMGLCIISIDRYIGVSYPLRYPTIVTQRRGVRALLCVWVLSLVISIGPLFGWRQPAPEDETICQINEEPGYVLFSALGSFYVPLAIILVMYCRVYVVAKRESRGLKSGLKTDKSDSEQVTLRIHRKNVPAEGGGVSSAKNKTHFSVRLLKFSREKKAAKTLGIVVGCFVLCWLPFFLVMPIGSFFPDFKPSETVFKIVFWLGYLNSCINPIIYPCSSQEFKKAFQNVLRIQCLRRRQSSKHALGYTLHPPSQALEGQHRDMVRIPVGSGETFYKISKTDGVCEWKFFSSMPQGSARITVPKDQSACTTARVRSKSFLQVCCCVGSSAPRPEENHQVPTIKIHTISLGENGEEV
Method in brief: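 Male CRL:CD(SD)BR-COBS rats (~150 g) were decapitated. Cortex was homogenized in 50 mM Tris-HCl pH 7.4, spun at 50000g, given 10 min at 37 °C and washed. Incubation buffer had 0.1% ascorbic acid and 10 μM pargyline. GF/B filtration and scintillation counting; IC50 from dose-inhibition curves.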

[3] = target: Serotonin 1a (5-HT1a) receptor/Adrenergic receptor alpha-1 (Rattus norvegicus) (UniProt P15823+P23944+P43140+P19327); assay: Selectivity for alpha-1-adrenergic receptor to that of 5-HT1A receptor.; format: protein assay
Method in brief: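 Ratio of IC50 at α1-adrenoceptors ([3H]prazosin, rat cortex) to IC50 at 5-HT1A receptors ([3H]-8-OH-DPAT, rat hippocampus). Each IC50 came from radioligand displacement curves.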

[4] = target: T3, 5-hydroxytryptamine receptor 1A (Rattus norvegicus) (UniProt P19327); assay: Compound at 10E-5 M was tested in vitro for the inhibition of radioligand [3H]8-OH-DPAT binding to 5-hydroxytryptamine 1A receptor in rat hippocampal membrane; format: cell membranes; conditions: Hippocampus
T3 sequence (whole entry): T1 sequence (P19327 whole entry)

[5] = target: Adrenergic receptor alpha-1 (Rattus norvegicus) (UniProt P15823+P23944+P43140); assay: Compound at 10E-5 M was tested in vitro for the inhibition of radioligand [3H]-prazosin binding to Alpha-1 adrenergic receptor in rat cortical membrane; format: cell membranes

Compound | IC50 [1] | IC50 [2] | Selectivity [3] | inhibition [4] | inhibition [5]
O=c1[nH]c(SCCCN2CCN(c3ccccc3Cl)CC2)nc2sc3c(c12)CCCC3 | 943 nM | – | – | – | –
COc1ccccc1N1CCN(CCCSc2nc3sc4c(c3c(=O)n2N)CCCC4)CC1 | 1.3 nM | 39 nM | 30 | – | –
COc1ccccc1N1CCN(CCCSc2nc3sccc3c(=O)n2N)CC1 | 1.2 nM | 2.9 nM | 2 | – | –
O=c1[nH]c(SCCCN2CCN(c3cccc4ccccc34)CC2)nc2sc3c(c12)CCCC3 | 371 nM | – | – | – | –
Oc1nc(SCCCN2CCN(c3cccc4ccccc34)CC2)nc2sc3c(c12)CCCC3 | – | 445 nM | 1 | – | –
Cc1sc2nc(SCCCN3CCN(c4ccccc4Cl)CC3)[nH]c(=O)c2c1C | 460 nM | – | – | – | –
Cc1sc2nc(SCCCN3CCN(c4ccccc4Cl)CC3)nc(O)c2c1C | – | 161 nM | 0.35 | – | –
COc1ccccc1N1CCN(CCCn2c(SC)nc3sc4c(c3c2=O)CCCC4)CC1 | 511 nM | 95 nM | 0.2 | – | –
Oc1nc(SCCCN2CCN(c3ncccn3)CC2)nc2sc3c(c12)CCCC3 | 505 nM | 1814 nM | 3.5 | – | –
Cc1sc2nc(SCCCN3CCN(c4ncccn4)CC3)[nH]c(=O)c2c1C | 226 nM | – | – | – | –
COc1ccccc1N1CCN(CCc2nn3c(=O)c4c(C)c(C)sc4nc3s2)CC1 | 42 nM | 125 nM | 3 | – | –
Oc1nc(SCCCN2CCN(c3ccccc3Cl)CC2)nc2sc3c(c12)CCCC3 | – | 168 nM | 0.2 | – | –
Cc1sc2nc(SCCCN3CCN(c4ncccn4)CC3)n(C)c(=O)c2c1C | 65 nM | 2030 nM | 31 | – | –
COc1ccccc1N1CCN(CCCSc2nc3sc(C)c(C)c3c(=O)n2C)CC1 | 3 nM | 27 nM | 9 | – | –
O=c1[nH]c(SCCCN2CCN(c3cccc4ccccc34)CC2)nc2sc(-c3ccccc3)cc12 | 2010 nM | – | – | – | –
COc1ccccc1N1CCN(CCSc2nc3sc4c(c3c(=O)[nH]2)CCCC4)CC1 | 97 nM | – | – | – | –
Oc1nc(SCCCN2CCN(c3cccc4ccccc34)CC2)nc2sc(-c3ccccc3)cc12 | – | 2454 nM | 1 | – | –
COc1ccc(N2CCN(CCCSc3nc(O)c4c(C)c(C)sc4n3)CC2)cc1 | – | – | – | < 50% | < 50%
COc1ccccc1N1CCN(CCCSc2nc3ccccc3c(=O)n2N)CC1 | 0.5 nM | 4 nM | 8 | – | –

Compound | IC50 [1] | IC50 [2] | Selectivity [3] | inhibition [4] | inhibition [5]
Cc1ccc(N(CC2=NCCN2)c2cccc(O)c2)cc1 | – | – | – | < 50% | –
COc1ccccc1N1CCN(CCCOc2nc(SC)nc3sc4c(c23)CCCC4)CC1 | 1420 nM | 75 nM | 0.05 | – | –
Cc1sc2nc(SCCCN3CCN(c4ncccn4)CC3)nc(O)c2c1C | – | 1098 nM | 5 | – | –
NCCc1c[nH]c2ccc(O)cc12 | – | – | – | – | < 50%
Cc1sc2nc(SCCCN3CCN(c4cccc5ccccc45)CC3)[nH]c(=O)c2c1C | 355 nM | – | – | – | –
Cc1sc2nc(SCCCN3CCN(c4ccc(Cl)cc4)CC3)nc(O)c2c1C | – | – | – | < 50% | < 50%
COc1ccccc1N1CCN(CCCSc2nc(O)c3c4c(sc3n2)CCCC4)CC1 | – | 38 nM | 0.6 | – | –
Cc1sc2nc(SCCCN3CCN(c4cccc5ccccc45)CC3)nc(O)c2c1C | – | 886 nM | 2.5 | – | –
Cc1sc2nc(SCCCN3CCN(c4ccccc4)CC3)n(N)c(=O)c2c1C | 3.3 nM | 43 nM | 13 | – | –
COc1ccccc1N1CCN(CCCSc2nc(O)c3c(n2)sc2ccccc23)CC1 | 46 nM | 91 nM | 2 | – | –
Cc1sc2[nH]c(=S)n(N)c(=O)c2c1C | – | > 10000 nM | – | < 50% | –
COc1ccccc1N1CCN(CCCSc2nc3sc4c(c3c(=O)n2C)CCCC4)CC1 | 7 nM | 64 nM | 9 | – | –
COc1ccccc1N1CCN(CCCSc2nc(O)c3cc(-c4ccccc4)sc3n2)CC1 | 386 nM | 224 nM | 0.6 | – | –
COc1ccccc1N1CCN(CCCSc2nc3sc4c(c3c(=O)[nH]2)CCCC4)CC1 | 59 nM | – | – | – | –
COc1ccccc1N1CCN(CCCSc2nc3sc(C)c(C)c3c(=O)n2Nc2ccccc2)CC1 | 497 nM | 32 nM | 0.06 | – | –
Cc1sc2nc(SCCCN3CCN(c4cccc(Cl)c4)CC3)nc(O)c2c1C | 986 nM | 299 nM | 0.3 | – | –
COc1ccccc1N1CCN(CCSc2nc(O)c3c4c(sc3n2)CCCC4)CC1 | – | 20 nM | 0.2 | – | –
COc1ccccc1N1CCN(CCCSc2nc(O)c3c(C)c(C)sc3n2)CC1 | 24 nM | 40 nM | 2 | – | –
